Bioassay records as filed in PubChem BioAssay.
FN deposit inh: fibronectin deposition inhibition; AH1F fibroblasts, Alexa488-fibronectin deposition fluorescence, overnight; AID 743247; 350,000 compounds, 0.086% hits; inhibition, % at 12.6 µM;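 active = mean inhibition across replicates of 30% or more, regardless of how many single replicates reach that level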;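 also: positive control wells lacked labelled fibronectin entirely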
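Assay system: AH1F fibroblasts assembling fluorescent fibronectin matrix; Amount: 10000 AH1F cells per well; Buffer or medium: DMEM, 2% serum; Probe or stimulus: Alexa488-fibronectin, 24 nM final in well; Doses: single compound dose, delivered by pin transfer; Incubation: 1 h adhesion, overnight exposure; Measured by: fluorescence 485/525 nm; Read-out: fibronectin deposition inhibition.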
TROY NFkB inh: TROY signaling inhibition | Q293 LMP1-TROYcd NF-kB luciferase reporter, 4 h | inhibition, % at 10 µM | 360,000 compounds, 0.98% hits | AID 1347056;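 active = compounds whose plate-normalised and pattern-corrected inhibition of the luciferase reporter signal at the single screening dose is 50% or more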
Xi reactivation: reactivates the inactive X chromosome in mouse fibroblasts; XiGFP mouse fibroblasts, % GFP-positive cells imaging, 3 d; cells co-treated with 5-aza-dC sensitizer; scaled so ellipticine positive control = 100%; activation, % at 7.58 µM; 360,000 compounds, 0.055% hits;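 active = mean normalized replicate activation at least 10% and every replicate at or above 10%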;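 also: 0% = median of on-plate neutral control wells and 100% = ellipticine 6 µM median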
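Schedule: 3 d treatment, 15 min room-temperature fixation; system: 68-5-11 XiGFP fibroblast line; buffer or medium: DMEM plus 5-aza-dC sensitizer; control set: ellipticine 6 µM positive control; compound: one concentration, pinned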
EWS-Fli block: EWS/Fli transcriptional activity inhibition. A673 NR0B1-luciferase reporter, viability-normalised. inhibition, % at 12.6 µM. 350,000 compounds, 0.67% hits;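 active = mean inhibition of at least 50% after viability correction, with every replicate also passing that limit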;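 also: firefly luciferase signal divided by Alamar Blue viability fluorescence both relative to DMSO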
LGR2 antag: blocks bursicon-induced cAMP signaling via Drosophila LGR2. HEK293 LGR2, CRE-luciferase, bursicon-stimulated, 4 h. 380,000 compounds, 0.35% hits. inhibition, % at 9.99 µM;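 active = drop in luminescence signal, shown as inhibition above about 50% in the replicate tests, limit read from the data, passing the limit was not always enough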;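 also: agonist challenge used bursicon conditioned medium at about half maximal strength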
TWEAK-Fn14 inh: inhibitors of TWEAK-Fn14 interaction signaling | TWEAK-stimulated Fn14 reporter cells, luciferase luminescence, 8 h | inhibition, % at 10 µM | 360,000 compounds, 2% hits | AID 1159606; in the data active = inhibition above about 50%
An asterisk follows results filed as active; u = inconclusive; x = no result shown. Sampled rows, rich in hits. Any-hit rate of the full collection: about 2.3%.

SMILES	FN deposit inh	TROY NFkB inh	Xi reactivation	EWS-Fli block	LGR2 antag	TWEAK-Fn14 inh
NS(=O)(=O)c1ccc(NC(=S)Nc2ccc(S(=O)(=O)N3CCCC3)cc2)cc1	x	0	0	-1	4	-2
C[C@H]1CCCCO[C@@H](CN(C)CC2CCCCC2)[C@@H](C)CN([C@@H](C)CO)C(=O)c2cc(NC(=O)c3ccncc3)ccc2O1	x	x	0	x	-2	x
Cc1ccc(C(=O)/C=C/c2ccc3c(c2)OCO3)o1	x	-64	x	-88	-56	2
O=C(O)c1ccccc1N/N=C\c1ccnc2ccccc12	x	48	x	x	x	90*
Cc1noc(C)c1NC(=O)N(C)C[C@@H]1Oc2ccc(NC(=O)NC(C)C)cc2C(=O)N([C@H](C)CO)C[C@@H]1C	x	x	0	-1	-8	x
C=CCOc1cccc(C(=O)/C=C2/C(=O)Nc3ccccc32)c1	15	29	0	54*	5	30
CC(NC(=O)c1ccc(F)cc1)c1ccc2c(c1)CCCC2 (stereo unspecified)	x	53*	x	x	x	20
COc1cccc(-c2ccc3n(c2=O)C[C@@H]2[C@@H](CO)[C@H](C(=O)NC4CCC4)N[C@H]32)c1	x	x	0	2	-7	x
O=S(=O)(NCc1cccs1)c1ccc(Br)cc1	4	-16	0	-7	8	4
CCN(CC)c1ccc2cc(-c3nnc(-c4ccccc4)o3)c(=O)oc2c1	x	44	x	x	-16	67*
Cc1cccc(/C(N)=N/OC(=O)c2ccc(Cl)cc2Cl)c1	-2	63*	0	16	u	79*
Cc1ccc(C)c(N2CCN(C(=O)CCS(=O)(=O)c3ccc4c(c3)NC(=O)C(C)S4)CC2)c1 (stereo unspecified)	2	44	0	x	17	72*
C[C@@H]1CCCCO[C@@H](CN(C)C(=O)c2ccccc2)[C@@H](C)CN([C@@H](C)CO)C(=O)c2cc(NC(=O)c3ccccc3)ccc2O1	-2	x	0	x	8	x
C[n+]1c2n(c3ccccc31)N=C(c1ccc(-c3ccccc3)cc1)CS2	-15	20	0	43	-24	54*
O=C(Nc1ccc(-c2nc3cc(Cl)ccc3o2)cc1)C1CCCO1 (stereo unspecified)	x	10	x	x	x	50*
N#Cc1c(N)nc(Sc2ccc(Cl)cc2)c(C#N)c1-c1ccccc1Cl	-9	48	0	19	32	58*
O=[N+]([O-])c1ccc(C=CC=Cc2ccccc2)cc1	-3	-42	0	-63	-78	-29
COc1ccc(NC(=O)CC2C(=O)NCCN2C(=O)c2ccc(N(C)C)cc2)cc1 (stereo unspecified)	10	-21	0	6	3	-5
CC(=O)NC1Sc2ccccc2N=C1c1ccccc1 (stereo unspecified)	x	x	x	x	-49	53*
Cc1ccsc1/C=C/c1ccc2ccccc2n1	-7	47	x	x	x	52*
COc1ccc(Nc2ncnc3sc(-c4ccccc4)cc23)cc1OC	-1	1	0	x	0	51*
C[C@@H]1CCCCO[C@@H](CN(C)C(=O)Nc2ccc(F)cc2)[C@@H](C)CN([C@@H](C)CO)C(=O)c2cc(NC(=O)Nc3ccc(F)cc3)ccc2O1	6	x	0	0	19	x
O=c1cc2c(=O)oc3cc(O)c(O)oc3c2c(O)c1O	-2	7	0	-7	-3	83*
O=C(Nc1ccccn1)c1ccc(Cl)c(S(=O)(=O)N2CCc3ccccc32)c1	1	33	0	-21	6	56*
O=C(Nc1cccc(Cl)c1)Nc1cccc(Cl)c1	18	-19	x	x	x	-8
SMILES	FN deposit inh	TROY NFkB inh	Xi reactivation	EWS-Fli block	LGR2 antag	TWEAK-Fn14 inh
Cc1cccc(C(=O)NCC(=O)OCC(=O)c2cc(C)n(CC3CCCO3)c2C)c1 (stereo unspecified)	-3	80*	0	-3	-3	59*
CCCC(=O)Nc1ccc2c(c1)OC[C@@H](C)N(CCC)C[C@@H](C)[C@@H](OC)CN(C)C2=O	-5	x	0	-9	-15	x
Cc1cccc2cc(/C=N/NC(=O)c3ccncc3)c(Cl)nc12	-8	-13	0	7	-17	-7
O=C1Nc2cc(C(=O)NCCN3CCCCCC3)ccc2S/C1=C/c1ccccc1F	-8	-3	0	73*	-2	0
O=C(C[C@H]1CC[C@@H]2[C@H](COC[C@@H](O)CN2Cc2cccc(F)c2)O1)NCCc1ccncc1	-2	x	0	8	-10	x
O=C(O)c1cc(-c2ccc(/C=C3/SC(=S)N(Cc4ccccc4)C3=O)o2)ccc1Cl	-10	52*	0	-11	u	34
CN1CCN(Cc2nc3ccccc3c(=O)n2Cc2nc(-c3ccc4ccccc4c3)cs2)CC1	-1	41	1	40	90*	-121
O=C(Cn1cnc2ccccc2c1=O)c1ccccc1	-11	-28	x	x	x	-4
Cc1ccc(/C=C/C(=O)NC2=NCCS2)cc1	-3	29	0	50	72*	52*
Cc1ccc(NC2=C(NC(=O)c3ccccc3)C(=O)c3ccccc3C2=O)cc1Cl	0	12	0	4	27	-1
COc1ccc(Nc2ncnc3c2c(C)c(C)n3CCCN(C)C)cc1	0	55*	0	-46	21	59*
CCN(CC)CCNC(=O)c1ccc(NC(=O)c2cn(-c3ccc(F)cc3)nc2-c2cccc(OC)c2)cc1	16	-34	0	59*	2	-70
C[C@@H]1CN([C@@H](C)CO)C(=O)c2cccc(NC(=O)C3CCOCC3)c2O[C@H]1CN(C)C(=O)Nc1ccc(C(F)(F)F)cc1	-2	x	-1	-5	15	x
CC(C)CCCCCCNC(=S)Nc1ccc(S(=O)(=O)N2CCOCC2)cc1	-11	56*	0	13	51*	54*
COc1ccccc1NC(=O)N(C)C[C@@H]1Oc2ncc(C#CCN(C)C)cc2C(=O)N([C@H](C)CO)C[C@@H]1C	x	x	0	-9	-1	x
Cc1ccc(C)c(C(=O)CN2C(=O)c3ccccc3S2(=O)=O)c1	x	27	x	x	x	60*
Cc1ccc(C(=O)NCCN(C)C)c(C)c1	-2	-4	x	x	x	-16
CC(=O)c1cccc(NC(=O)Nc2ccc3c(c2)N(C)C(=O)CS3)c1	x	68*	x	x	5	82*
O=C(CCl)c1ccc2c(c1)CCN2C(=O)C1CCCCC1	5	53*	0	-10	-4	-15
CC1=C(C(=O)Nc2ccccc2)C(c2ccncc2)C(C#N)=C(SCC(=O)NC(C)C)N1 (stereo unspecified)	2	2	x	x	x	4
